Measurements collected from several papers.
CDK5: Cyclin-dependent kinase 5 (CDK5, Homo sapiens, UniProt Q00535)
CDK5 with p25: Cyclin-dependent kinase 5, with p25 (CDK5, Homo sapiens, UniProt Q00535)

Structure (SMILES) | target | read-out | mode | technique | concentration | quantity | value
Cc1ccc(NC(=O)c2ccnc(C(F)(F)F)c2)cc1-c1cc(OCCO)nc(N2CCOCC2)c1 | CDK5 | binding | – | competition with immobilised ligand | 1 µM | remaining binding | 95%
C[C@]1(O)CCCN(c2nc(Nc3ccc(S(=O)(=O)N[C@H]4CC[C@H](CN5CCN(c6ccc(C7CCC(=O)NC7=O)cc6F)CC5)CC4)cc3Cl)ncc2C(F)(F)F)C1 (stereo partly shown) | CDK5 | binding | – | competition with immobilised ligand | 1 µM | remaining binding | 72%
C1=C/COCc2cc(ccc2OCCN2CCCC2)Nc2nccc(n2)-c2cccc(c2)COC/1 | CDK5 | binding | – | – | 0.1 µM | remaining binding | 100%
COc1ccc2oc(-c3ccc4nc(N)oc4c3)c/c(=N\c3ccccc3NC(=O)CCN)c2c1 | CDK5 with p25 | binding | – | – | 1 µM | remaining binding | 102%
CC#CC(=O)N1CCC[C@H]1c1nc(-c2ccc(C(=O)Nc3ccccn3)cc2)c2c(N)nccn12 | CDK5 | enzyme activity | inhibitor | – | 1 µM | inhibition | 0%
CCCCC(=O)Nc1ccc(-c2ccc3ncn(CCC)c(=O)c3c2)cn1 | CDK5 | binding | – | competition with immobilised ligand | 0.5 µM | remaining binding | 78%
C[C@]1(O)CCCN(c2nc(Nc3ccc(S(=O)(=O)N[C@H]4CC[C@H](CN5CCN(c6ccc(C7CCC(=O)NC7=O)cc6F)CC5)CC4)cc3F)ncc2C(F)(F)F)C1 (stereo partly shown) | CDK5 | binding | – | competition with immobilised ligand | 1 µM | remaining binding | 59%
CO[C@@H]1[C@H](N(C)C(=O)c2ccccc2)C[C@H]2O[C@]1(C)n1c3ccccc3c3c4c(c5c6ccccc6n2c5c31)C(=O)NC4 | CDK5 | enzyme activity | inhibitor | – | 1 µM | inhibition | 0%
COc1ccc2[nH]c3c4[nH]c5ccc(OC)cc5c4c4c(c3c2c1)C(=O)NC4=O | CDK5 | binding | – | competition with immobilised ligand | 1 µM | remaining binding | 75%
CC(C)S(=O)(=O)c1ccc2nccc(Nc3ccc4sc(C5CCCC5)nc4c3)c2c1 | CDK5 with p25 | enzyme activity | inhibitor | – | 1 µM | activity vs control | 97.5%
